ChEMBL document CHEMBL4689842, “EUbOPEN Chemogenomics Library wave 1” (2021)

Tested on: HEK-293T
Assay: Multiplex assay against HEK293T;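 for Population Tubulin-Different-Phenotype (%): share of the cells with healthy nuclei that show this phenotype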
Format: toxicity, cell-based
Conditions: human
Method in brief: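 With compound added, live cells were imaged on a CQ1 microscope at 37°C and 5% CO2; staining with Hoechst33342, BioTracker Green Microtubule Cytoskeleton Dye, MitoTracker Red and Annexin V Alexa Fluor 680 had been done at seeding. The CellPathfinder machine-learning gating scheme split cells into Hoechst high-intensity objects or normal cells, normal cells into healthy, pyknosed or fragmented nuclei, and pyknosed cells into mitotic or apoptotic. The tubulin, mitochondrial-mass and membrane-permeability phenotypes are per cents of healthy-nucleus cells.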

[1] = 12 h, 1 µM, compound concentration 1 uM, replicate 1
[2] = 12 h, 1 µM, compound concentration 1 uM, replicate 2
[3] = 12 h, 10 µM, compound concentration 10 uM, replicate 1
[4] = 12 h, 10 µM, compound concentration 10 uM, replicate 2
[5] = 24 h, 1 µM, compound concentration 1 uM, replicate 1
[6] = 24 h, 1 µM, compound concentration 1 uM, replicate 2
[7] = 24 h, 10 µM, compound concentration 10 uM, replicate 1
[8] = 24 h, 10 µM, compound concentration 10 uM, replicate 2
[9] = 48 h, 1 µM, compound concentration 1 uM, replicate 1
[10] = 48 h, 1 µM, compound concentration 1 uM, replicate 2
[11] = 48 h, 10 µM, compound concentration 10 uM, replicate 1
[12] = 48 h, 10 µM, compound concentration 10 uM, replicate 2

SMILES: Cc1nc(-c2cn3c(n2)-c2ccc(-c4cnn(C(C)(C)C(N)=O)c4)cc2OCC3)n(C(C)C)n1 [TASELISIB]
- Population Apoptotic (%) [1]: 21%
- Population Fragmented Nuclei (%) [1]: 14%
- Population Healthy Nuclei (%) [1]: 44%
- Population Hoechst High Intensity Objects (%) [1]: 22%
- Population Membrane Permeable-Phenotype (%) [1]: 4%
- Population Mitochondria Different-Phenotype (%) [1]: 12%
- Population Mitotic Cells (%) [1]: 78%
- Population Normal (%) [1]: 77%
- Population Pyknosed Nuclei (%) [1]: 41%
- Population Tubulin-Different-Phenotype (%) [1]: 9%
- Total Cell Count [1]: 548
- Population Apoptotic (%) [2]: 17%
- Population Fragmented Nuclei (%) [2]: 2%
- Population Healthy Nuclei (%) [2]: 80%
- Population Hoechst High Intensity Objects (%) [2]: 7%
- Population Membrane Permeable-Phenotype (%) [2]: 0%
- Population Mitochondria Different-Phenotype (%) [2]: 28%
- Population Mitotic Cells (%) [2]: 82%
- Population Normal (%) [2]: 92%
- Population Pyknosed Nuclei (%) [2]: 16%
- Population Tubulin-Different-Phenotype (%) [2]: 13%
- Total Cell Count [2]: 803
- Population Apoptotic (%) [3]: 17%
- Population Fragmented Nuclei (%) [3]: 17%
- Population Healthy Nuclei (%) [3]: 49%
- Population Hoechst High Intensity Objects (%) [3]: 12%
- Population Membrane Permeable-Phenotype (%) [3]: 3%
- Population Mitochondria Different-Phenotype (%) [3]: 8%
- Population Mitotic Cells (%) [3]: 82%
- Population Normal (%) [3]: 87%
- Population Pyknosed Nuclei (%) [3]: 32%
- Population Tubulin-Different-Phenotype (%) [3]: 6%
- Total Cell Count [3]: 507
- Population Apoptotic (%) [4]: 11%
- Population Fragmented Nuclei (%) [4]: 8%
- Population Healthy Nuclei (%) [4]: 86%
- Population Hoechst High Intensity Objects (%) [4]: 3%
- Population Membrane Permeable-Phenotype (%) [4]: 1%
- Population Mitochondria Different-Phenotype (%) [4]: 11%
- Population Mitotic Cells (%) [4]: 88%
- Population Normal (%) [4]: 96%
- Population Pyknosed Nuclei (%) [4]: 4%
- Population Tubulin-Different-Phenotype (%) [4]: 10%
- Total Cell Count [4]: 1692
- Population Apoptotic (%) [5]: 24%
- Population Fragmented Nuclei (%) [5]: 16%
- Population Healthy Nuclei (%) [5]: 53%
- Population Hoechst High Intensity Objects (%) [5]: 17%
- Population Membrane Permeable-Phenotype (%) [5]: 3%
- Population Mitochondria Different-Phenotype (%) [5]: 15%
- Population Mitotic Cells (%) [5]: 75%
- Population Normal (%) [5]: 82%
- Population Pyknosed Nuclei (%) [5]: 30%
- Population Tubulin-Different-Phenotype (%) [5]: 18%
- Total Cell Count [5]: 507
- Population Apoptotic (%) [6]: 20%
- Population Fragmented Nuclei (%) [6]: 4%
- Population Healthy Nuclei (%) [6]: 84%
- Population Hoechst High Intensity Objects (%) [6]: 10%
- Population Membrane Permeable-Phenotype (%) [6]: 1%
- Population Mitochondria Different-Phenotype (%) [6]: 20%
- Population Mitotic Cells (%) [6]: 79%
- Population Normal (%) [6]: 89%
- Population Pyknosed Nuclei (%) [6]: 11%
- Population Tubulin-Different-Phenotype (%) [6]: 39%
- Total Cell Count [6]: 810
- Population Apoptotic (%) [7]: 27%
- Population Fragmented Nuclei (%) [7]: 13%
- Population Healthy Nuclei (%) [7]: 66%
- Population Hoechst High Intensity Objects (%) [7]: 8%
- Population Membrane Permeable-Phenotype (%) [7]: 12%
- Population Mitochondria Different-Phenotype (%) [7]: 5%
- Population Mitotic Cells (%) [7]: 72%
- Population Normal (%) [7]: 91%
- Population Pyknosed Nuclei (%) [7]: 19%
- Population Tubulin-Different-Phenotype (%) [7]: 11%
- Total Cell Count [7]: 535
- Population Apoptotic (%) [8]: 3%
- Population Fragmented Nuclei (%) [8]: 24%
- Population Healthy Nuclei (%) [8]: 73%
- Population Hoechst High Intensity Objects (%) [8]: 4%
- Population Membrane Permeable-Phenotype (%) [8]: 7%
- Population Mitochondria Different-Phenotype (%) [8]: 2%
- Population Mitotic Cells (%) [8]: 96%
- Population Normal (%) [8]: 95%
- Population Pyknosed Nuclei (%) [8]: 1%
- Population Tubulin-Different-Phenotype (%) [8]: 12%
- Total Cell Count [8]: 2851

SMILES: COc1cccc([C@@H](C)NCCCc2ccccc2Cl)c1.Cl [TECALCET HYDROCHLORIDE]
- Population Apoptotic (%) [1]: 45%
- Population Fragmented Nuclei (%) [1]: 9%
- Population Healthy Nuclei (%) [1]: 46%
- Population Hoechst High Intensity Objects (%) [1]: 11%
- Population Membrane Permeable-Phenotype (%) [1]: 2%
- Population Mitochondria Different-Phenotype (%) [1]: 83%
- Population Mitotic Cells (%) [1]: 54%
- Population Normal (%) [1]: 88%
- Population Pyknosed Nuclei (%) [1]: 44%
- Population Tubulin-Different-Phenotype (%) [1]: 57%
- Total Cell Count [1]: 333
- Population Apoptotic (%) [2]: 16%
- Population Fragmented Nuclei (%) [2]: 3%
- Population Healthy Nuclei (%) [2]: 29%
- Population Hoechst High Intensity Objects (%) [2]: 3%
- Population Membrane Permeable-Phenotype (%) [2]: 11%
- Population Mitochondria Different-Phenotype (%) [2]: 45%
- Population Mitotic Cells (%) [2]: 83%
- Population Normal (%) [2]: 96%
- Population Pyknosed Nuclei (%) [2]: 67%
- Population Tubulin-Different-Phenotype (%) [2]: 41%
- Total Cell Count [2]: 188
- Population Apoptotic (%) [3]: 80%
- Population Fragmented Nuclei (%) [3]: 9%
- Population Healthy Nuclei (%) [3]: 29%
- Population Hoechst High Intensity Objects (%) [3]: 12%
- Population Membrane Permeable-Phenotype (%) [3]: 2%
- Population Mitochondria Different-Phenotype (%) [3]: 100%
- Population Mitotic Cells (%) [3]: 19%
- Population Normal (%) [3]: 87%
- Population Pyknosed Nuclei (%) [3]: 60%
- Population Tubulin-Different-Phenotype (%) [3]: 93%
- Total Cell Count [3]: 290
- Population Apoptotic (%) [4]: 59%
- Population Fragmented Nuclei (%) [4]: 3%
- Population Healthy Nuclei (%) [4]: 22%
- Population Hoechst High Intensity Objects (%) [4]: 4%
- Population Membrane Permeable-Phenotype (%) [4]: 4%
- Population Mitochondria Different-Phenotype (%) [4]: 95%
- Population Mitotic Cells (%) [4]: 40%
- Population Normal (%) [4]: 95%
- Population Pyknosed Nuclei (%) [4]: 74%
- Population Tubulin-Different-Phenotype (%) [4]: 95%
- Total Cell Count [4]: 222
- Population Apoptotic (%) [5]: 36%
- Population Fragmented Nuclei (%) [5]: 8%
- Population Healthy Nuclei (%) [5]: 64%
- Population Hoechst High Intensity Objects (%) [5]: 9%
- Population Membrane Permeable-Phenotype (%) [5]: 2%
- Population Mitochondria Different-Phenotype (%) [5]: 73%
- Population Mitotic Cells (%) [5]: 63%
- Population Normal (%) [5]: 90%
- Population Pyknosed Nuclei (%) [5]: 26%
- Population Tubulin-Different-Phenotype (%) [5]: 52%
- Total Cell Count [5]: 417
- Population Apoptotic (%) [6]: 27%
- Population Fragmented Nuclei (%) [6]: 3%
- Population Healthy Nuclei (%) [6]: 50%
- Population Hoechst High Intensity Objects (%) [6]: 2%
- Population Membrane Permeable-Phenotype (%) [6]: 10%
- Population Mitochondria Different-Phenotype (%) [6]: 25%
- Population Mitotic Cells (%) [6]: 72%
- Population Normal (%) [6]: 97%
- Population Pyknosed Nuclei (%) [6]: 46%
- Population Tubulin-Different-Phenotype (%) [6]: 44%
- Total Cell Count [6]: 217
- Population Apoptotic (%) [7]: 74%
- Population Fragmented Nuclei (%) [7]: 11%
- Population Healthy Nuclei (%) [7]: 36%
- Population Hoechst High Intensity Objects (%) [7]: 9%
- Population Membrane Permeable-Phenotype (%) [7]: 0%
- Population Mitotic Cells (%) [7]: 25%
- Population Normal (%) [7]: 90%
- Population Pyknosed Nuclei (%) [7]: 51%
- Total Cell Count [7]: 307
- Population Apoptotic (%) [8]: 63%
- Population Fragmented Nuclei (%) [8]: 4%
- Population Healthy Nuclei (%) [8]: 41%
- Population Hoechst High Intensity Objects (%) [8]: 5%
- Population Membrane Permeable-Phenotype (%) [8]: 1%
- Population Mitochondria Different-Phenotype (%) [8]: 100%
- Population Mitotic Cells (%) [8]: 36%
- Population Normal (%) [8]: 94%
- Population Pyknosed Nuclei (%) [8]: 53%
- Population Tubulin-Different-Phenotype (%) [8]: 97%
- Total Cell Count [8]: 233
- Population Apoptotic (%) [9]: 20%
- Population Fragmented Nuclei (%) [9]: 6%
- Population Healthy Nuclei (%) [9]: 81%
- Population Hoechst High Intensity Objects (%) [9]: 5%
- Population Membrane Permeable-Phenotype (%) [9]: 2%
- Population Mitochondria Different-Phenotype (%) [9]: 22%
- Population Mitotic Cells (%) [9]: 79%
- Population Normal (%) [9]: 94%
- Population Pyknosed Nuclei (%) [9]: 11%
- Population Tubulin-Different-Phenotype (%) [9]: 23%
- Total Cell Count [9]: 698
- Population Apoptotic (%) [10]: 23%
- Population Fragmented Nuclei (%) [10]: 7%
- Population Healthy Nuclei (%) [10]: 76%
- Population Hoechst High Intensity Objects (%) [10]: 3%
- Population Membrane Permeable-Phenotype (%) [10]: 8%
- Population Mitochondria Different-Phenotype (%) [10]: 15%
- Population Mitotic Cells (%) [10]: 76%
- Population Normal (%) [10]: 96%
- Population Pyknosed Nuclei (%) [10]: 16%
- Population Tubulin-Different-Phenotype (%) [10]: 49%
- Total Cell Count [10]: 383
- Population Apoptotic (%) [11]: 73%
- Population Fragmented Nuclei (%) [11]: 15%
- Population Healthy Nuclei (%) [11]: 55%
- Population Hoechst High Intensity Objects (%) [11]: 10%
- Population Membrane Permeable-Phenotype (%) [11]: 1%
- Population Mitochondria Different-Phenotype (%) [11]: 94%
- Population Mitotic Cells (%) [11]: 26%
- Population Normal (%) [11]: 89%
- Population Pyknosed Nuclei (%) [11]: 29%
- Population Tubulin-Different-Phenotype (%) [11]: 89%
- Total Cell Count [11]: 355
- Population Apoptotic (%) [12]: 58%
- Population Fragmented Nuclei (%) [12]: 4%
- Population Healthy Nuclei (%) [12]: 62%
- Population Hoechst High Intensity Objects (%) [12]: 2%
- Population Membrane Permeable-Phenotype (%) [12]: 0%
- Population Mitochondria Different-Phenotype (%) [12]: 93%
- Population Mitotic Cells (%) [12]: 41%
- Population Normal (%) [12]: 97%
- Population Pyknosed Nuclei (%) [12]: 33%
- Population Tubulin-Different-Phenotype (%) [12]: 96%
- Total Cell Count [12]: 265
